{"source": "ChEMBL document CHEMBL1137969", "about": "“Subtype-selective nicotinic receptor antagonists: potential as tobacco use cessation agents” (Bioorg Med Chem Lett, 2004)", "key": {"[1]": {"organism": "Rattus norvegicus", "test": "Inhibitory activity against nAChR mediated nicotine-evoked [3H]DA overflow using rat striatal slices; call rule not given here", "assay_type": "functional, organism-based", "summary_of_the_method": "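Rat striatal slices preincubated in oxygenated Krebs' buffer (pH 7.4) at 34 °C, loaded with [³H]DA during the last 30 min of the 60-min incubation. Slices then superfused at 34 °C with buffer containing nomifensine and pargyline. Nicotine-evoked overflow was normalized to slice tritium content, using a repeated-measures design.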"}, "[2]": {"biological_target": "T1, Neuronal acetylcholine receptor; alpha4/beta2 (Rattus norvegicus, UniProt P09483+P12390)", "T1 sequence (P09483 whole entry)": "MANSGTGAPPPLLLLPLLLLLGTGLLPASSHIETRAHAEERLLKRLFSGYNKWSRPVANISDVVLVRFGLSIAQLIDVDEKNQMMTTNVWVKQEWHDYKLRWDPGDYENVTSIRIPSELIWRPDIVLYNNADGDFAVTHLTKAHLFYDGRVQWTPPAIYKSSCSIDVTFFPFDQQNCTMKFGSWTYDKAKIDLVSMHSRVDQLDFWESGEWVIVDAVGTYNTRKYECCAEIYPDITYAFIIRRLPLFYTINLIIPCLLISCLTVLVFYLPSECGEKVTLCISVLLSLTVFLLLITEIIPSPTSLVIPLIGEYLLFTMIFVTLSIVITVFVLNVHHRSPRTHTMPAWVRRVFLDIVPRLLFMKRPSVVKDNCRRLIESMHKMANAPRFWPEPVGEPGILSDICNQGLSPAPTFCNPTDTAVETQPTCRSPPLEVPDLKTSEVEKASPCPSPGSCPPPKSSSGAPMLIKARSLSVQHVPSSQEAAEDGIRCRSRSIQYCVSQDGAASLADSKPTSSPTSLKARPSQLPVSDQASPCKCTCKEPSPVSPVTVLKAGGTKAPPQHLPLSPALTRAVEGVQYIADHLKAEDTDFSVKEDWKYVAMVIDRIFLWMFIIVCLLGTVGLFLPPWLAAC", "T1 sequence (P12390 whole entry)": "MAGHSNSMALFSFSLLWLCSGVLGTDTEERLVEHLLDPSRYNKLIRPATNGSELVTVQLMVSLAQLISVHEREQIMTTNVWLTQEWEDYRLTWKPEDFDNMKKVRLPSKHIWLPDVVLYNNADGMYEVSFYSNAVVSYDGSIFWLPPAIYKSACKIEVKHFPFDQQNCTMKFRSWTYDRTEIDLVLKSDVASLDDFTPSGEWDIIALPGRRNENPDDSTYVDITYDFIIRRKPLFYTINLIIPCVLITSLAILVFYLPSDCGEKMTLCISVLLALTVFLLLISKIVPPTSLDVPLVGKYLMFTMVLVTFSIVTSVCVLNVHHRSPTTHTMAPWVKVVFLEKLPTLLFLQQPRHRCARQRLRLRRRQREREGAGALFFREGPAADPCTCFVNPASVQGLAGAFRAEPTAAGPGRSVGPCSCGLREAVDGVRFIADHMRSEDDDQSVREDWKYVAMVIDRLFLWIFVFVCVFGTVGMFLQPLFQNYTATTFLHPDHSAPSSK", "test": "Inhibition of [3H]nicotine binding to Nicotinic acetylcholine receptor alpha4-beta2 in rat brain membranes", "assay_type": "cell membranes", "summary_of_the_method": "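Rat whole-brain membranes (cortex and cerebellum removed), washed by repeated centrifugation and stored at −70 °C. Incubated with 3 nM [³H]nicotine and a range of analogue concentrations in pH 7.5 HEPES-based buffer with Tris, 60 min at room temperature. Nonspecific binding defined with nicotine. Filtration on PEI-soaked GF/B filters, scintillation counting. Ki is the mean of four independent experiments with standard error.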"}, "[3]": {"biological_target": "Neuronal acetylcholine receptor subunit alpha-7 (Rattus norvegicus, UniProt Q05941)", "sequence (Q05941 whole entry)": "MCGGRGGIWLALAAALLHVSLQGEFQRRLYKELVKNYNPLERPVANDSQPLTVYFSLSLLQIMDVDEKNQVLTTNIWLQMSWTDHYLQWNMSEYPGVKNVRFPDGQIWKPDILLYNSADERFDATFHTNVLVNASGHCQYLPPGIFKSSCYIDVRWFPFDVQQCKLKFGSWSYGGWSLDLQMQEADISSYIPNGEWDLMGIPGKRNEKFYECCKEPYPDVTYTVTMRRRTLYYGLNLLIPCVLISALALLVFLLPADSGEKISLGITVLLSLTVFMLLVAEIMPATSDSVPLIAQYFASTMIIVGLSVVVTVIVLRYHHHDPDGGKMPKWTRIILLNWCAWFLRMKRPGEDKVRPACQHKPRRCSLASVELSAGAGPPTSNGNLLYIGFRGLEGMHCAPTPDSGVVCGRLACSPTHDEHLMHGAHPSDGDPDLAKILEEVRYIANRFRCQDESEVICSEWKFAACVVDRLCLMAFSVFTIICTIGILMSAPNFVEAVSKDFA", "test": "Inhibition of [3H]-MLA binding to Nicotinic acetylcholine receptor alpha-7 in rat brain membranes; NA= Not active", "assay_type": "cell membranes", "summary_of_the_method": "(§1)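 Rat whole brain minus cortex and cerebellum, homogenized in HEPES buffer (pH 7.5), washed by repeated 25,000g spins with one 37 °C 10-min incubation, stored at −70 °C. Membranes ([…]) incubated 60 min at room temperature with 3 nM radioligand plus analogue ([…]) in HEPES assay buffer with 50 mM Tris. Nonspecific binding defined with […] MLA, respectively. PEI-soaked GF/B filtration. Four independent experiments.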"}, "[4]": {"biological_target": "T1, Neuronal acetylcholine receptor; alpha4/beta2", "test": "Inhibition of [3H]nicotine binding to Nicotinic acetylcholine receptor alpha4-beta2 in rat brain membranes; NA= Not active", "assay_type": "cell membranes", "summary_of_the_method": "as §1"}, "[5]": {"organism": "Rattus norvegicus", "test": "Inhibitory activity against nAChR mediated nicotine-evoked [3H]DA overflow using rat striatal slices; Not determined", "assay_type": "functional, organism-based", "summary_of_the_method": "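Rat striatal slices (4–6 mg) preincubated 60 min in oxygenated Krebs' buffer, pH 7.4, at 34 °C, […] [³H]DA (final) over the last 30 min. Slices then superfused at 1 mL/min, 34 °C, with nomifensine and pargyline present. Fractional release normalized to slice total tritium. Intrinsic and inhibitory activity measured on slices from the same rat. Means of 3–6 experiments.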"}}}
{"smiles": "CCCCCCCCCC[n+]1cccc(C)c1.[I-]", "values": [{"measurement": "IC50", "setting": "[1]", "value": 300, "unit": "nM"}, {"measurement": "Ki", "setting": "[2]", "value": 26, "unit": "µM"}, {"measurement": "Ki", "setting": "[3]", "value": "Not Active"}]}
{"smiles": "Cc1ccc[n+](CCCCCC[n+]2cccc(C)c2)c1.[I-].[I-]", "values": [{"measurement": "IC50", "setting": "[1]", "value": 1660, "unit": "nM"}, {"measurement": "Ki", "setting": "[4]", "value": "Not Active"}, {"measurement": "Ki", "setting": "[3]", "value": "Not Active"}]}
{"smiles": "CCCCCCCCCCC[n+]1cccc(C)c1.[I-]", "values": [{"measurement": "Ki", "setting": "[4]", "value": "Not Active"}, {"measurement": "Ki", "setting": "[3]", "value": "Not Active"}]}
{"smiles": "CCCCCCCC[n+]1cccc(C)c1.[I-]", "values": [{"measurement": "IC50", "setting": "[1]", "value": 1000, "unit": "nM"}, {"measurement": "Ki", "setting": "[4]", "value": "Not Active"}, {"measurement": "Ki", "setting": "[3]", "value": "Not Active"}]}
{"smiles": "Cc1ccc[n+](CCCCCCCCC[n+]2cccc(C)c2)c1.[Br-].[Br-]", "values": [{"measurement": "Ki", "setting": "[3]", "value": "Not Active"}]}
{"smiles": "Cc1ccc[n+](CCCCCCCCCCC[n+]2cccc(C)c2)c1.[Br-].[Br-]", "values": [{"measurement": "IC50", "setting": "[1]", "value": 610, "unit": "nM"}, {"measurement": "Ki", "setting": "[3]", "value": "Not Active"}]}
{"smiles": "CCCCCCCCC[n+]1cccc(C)c1.[I-]", "values": [{"measurement": "Ki", "setting": "[2]", "value": 62, "unit": "µM"}, {"measurement": "Ki", "setting": "[3]", "value": "Not Active"}]}
{"smiles": "Cc1ccc[n+](CCCCCCCC[n+]2cccc(C)c2)c1.[I-].[I-]", "values": [{"measurement": "IC50", "setting": "[5]", "value": 10, "unit": "nM"}, {"measurement": "Ki", "setting": "[4]", "value": "Not Active"}, {"measurement": "Ki", "setting": "[3]", "value": "Not Active"}]}
{"smiles": "Cc1ccc[n+](CCCCCCCCCC[n+]2cccc(C)c2)c1.[I-].[I-]", "values": [{"measurement": "IC50", "setting": "[1]", "value": 30, "unit": "nM"}, {"measurement": "Ki", "setting": "[4]", "value": "Not Active"}, {"measurement": "Ki", "setting": "[3]", "value": "Not Active"}]}
{"smiles": "CCCCCCCCCCCC[n+]1cccc(C)c1.[I-]", "values": [{"measurement": "IC50", "setting": "[1]", "value": 30, "unit": "nM"}, {"measurement": "Ki", "setting": "[4]", "value": "Not Active"}, {"measurement": "Ki", "setting": "[3]", "value": "Not Active"}]}
{"smiles": "Cc1ccc[n+](CCCCCCCCCCCC[n+]2cccc(C)c2)c1.[Br-].[Br-]", "values": [{"measurement": "IC50", "setting": "[1]", "value": 5, "unit": "nM"}, {"measurement": "Ki", "setting": "[3]", "value": "Not Active"}]}
